Measurements taken from PMC9123270 (The Journal of Biological Chemistry, 2022).
Where “and” joins values, the source holds several entries; their conditions need not be identical. Equal values may be shown once.

Tests used:
[1] = target: Anopheles gambiae D7 long-form salivary protein AngaD7L2 (Anopheles gambiae); assay: SPR
[2] = tested on: normal control plasma; assay: Plasma recalcification assay; assay type: biochemical, human
[3] = tested on: normal control plasma; assay: Activated partial thromboplastin; assay type: biochemical, human; details: recombinant protein 15 μM, 5 μl in 50 μl plasma
Method in brief: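 Plasma (50 μl) was preincubated 2 min at 37 °C with 5 μl of test protein (15 μM in Hepes buffer), Hepes buffer (negative control) or 3 μM Alboserpin (positive control). aPTT reagent was added for 3 min at 37 °C, then clotting was started with prewarmed 25 mM CaCl2. Clotting time was recorded on a coagulation analyzer and converted to ratios. Run in triplicate.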

[4] = tested on: normal control plasma; assay: Prothrombin; assay type: biochemical, human; details: recombinant protein 15 μM, 5 μl in 50 μl plasma
Method in brief: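 Normal control plasma (50 μl) was incubated 2 min at 37 °C with 5 μl of test protein (15 μM in Hepes buffer), Hepes buffer (negative control) or 3 μM Alboserpin (positive control). PT was started by adding Neoplastine CI Plus reagent, and clotting time was recorded with stirring. Run in triplicate.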

[5] = tested on: Human platelet-rich plasma; assay: Platelet aggregation assay; assay type: cell-based
[6] = PEAQ-ITC screen against five biogenic amines and five lipids; assay type: binding; details: leukotrienes other than LTC4
Method in brief: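 Isothermal titration calorimetry in TBS (20 mM Tris–HCl, 150 mM NaCl, pH 7.4) at 30 °C, 750 rpm. Protein at 5 μM was titrated with 10 μl injections of ligand at 50 μM every 150 s. Lipid ligands were dried under nitrogen, resuspended in TBS, vortexed and sonicated 10 min. Samples were degassed. Data were fitted to a single-site model. At least three replicates.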

[7] = tested on: Third-order mesenteric arteries; assay: Vasoconstriction by pressure myography in isolated mesenteric arteries; set-up: species or system C57Bl/6J mice; details: for LogIC50 of vasoconstriction to U-46619: n = 6

Molecule: human coagulation factor XII (natural protein)
- Kd [1]: 16.4 nM
- koff [1]: 0.0169 s⁻¹
- kon [1]: 125000 M⁻¹ s⁻¹

Molecule: human coagulation factor XIIa (enzyme)
- Kd [1]: 5.03 nM
- koff [1]: 0.403 s⁻¹
- kon [1]: 2.03e+08 M⁻¹ s⁻¹

Molecule: human coagulation factor XI (natural protein)
- Kd [1]: 8.47 nM
- koff [1]: 0.00696 s⁻¹
- kon [1]: 99200 M⁻¹ s⁻¹

B1: AngaD7L2: Recombinant Anopheles gambiae D7 long-form salivary protein, 6xHis-tagged, expressed in human embryonic kidney cells (protein)
chain: AQPWKALDPEQALYVYKRCYEDHLPAGSSRVTYLKSWNAWKLEPNDAVTHCYAKCVLIGLQLYEEKDKAFKSERIPVQHEAYKTLNEANSREVTEYQQALASINAGDGSCVALYNAYLPVHNKFVDLSRKLYHGTVEGAAKIYAAMPQIKQKGESFFAYCAKKIWGGYNKKEWKRGRNYELSGSSQFKKVIDCIFRGLRYMDDSGLKVDEVVRDFNLINKSDLEPEVRSVLASCTGTQAYDYYSCLLNSPVKEDFKNAFDFHELRSADYAFLLRGKVYEGPEQVKEEMKHLNTTVHF
modifications: left off: His6, C-terminal, state not stated
- Plasma recalcification (time to OD = 0.025) ([2]; final concentration 5 μM): entirely unable to coagulate
- Plasma recalcification (time to OD = 0.025) ([2]; serially diluted recombinant protein, versus Hepes buffer negative control): dose-dependent anticoagulant response
- aPTT time to coagulation (intrinsic pathway) [3]: significantly increased
- PT clotting time (extrinsic pathway) [4]: did not have an observable effect

B2: AngaD7L1: Recombinant Anopheles gambiae D7 long-form salivary protein, 6xHis-tagged, expressed in human embryonic kidney cells (protein, UniProt Q7PJ76 22-311, looked up)
Long form salivary protein …: FKALDPEEAWYVYERCHEDHLPSGPNRETYLKTWKFWKLEPNDAVTHCYVKCTLAGLQMYDEKTNTFKPETVPVQHEAYKSFTEVESSKVNELQQALSSLNAGSGSCAEVFNAYLPVHNKYVGVSRKIYHGTVDSVAKIYEAKPEIKKQEESFFAYCAKKALGANGKEGYTKLRDYELADSAEFRNAMDCVFRGFRYMDDSGLKVDEVVRDFNLINKSDLEPEVRSVLASCTGTQAYDYYSCLLNSPVKEDFRNAFYFHELRSANYGYLAMGKVYEGPEKVKEELKKLNY
modifications: 6xHis tag
- Effect on platelet aggregation ([5]; agonist 0.3 μM U-46619, protein 0.3 μM): reduced platelet aggregation
- Effect on platelet aggregation ([5]; agonist 0.3 μM U-46619, protein 1 μM): platelet aggregation was inhibited
- Effect on platelet aggregation ([5]; agonist 0.7 μM U-46619, protein 1 μM): platelet aggregation was inhibited
- Effect on platelet aggregation ([5]; agonist 0.7 μM U-46619, protein 3 μM): inhibited platelet aggregation
- Effect on platelet aggregation ([5]; agonist 1 μM arachidonic acid, protein at any concentration): no effect
- Effect on platelet aggregation ([5]; agonist 1 μg/ml collagen, protein 0.3 μM): did not inhibit platelet aggregation
- Effect on platelet aggregation ([5]; agonist 1 μg/ml collagen, protein 3 μM): reduced platelet aggregation
- Effect on platelet aggregation ([5]; agonist 10 μg/ml collagen, protein 1 μM): no effect
- Binding of other leukotrienes [6]: did not bind any other leukotriene
- LogIC50 of vasoconstriction to U-46619 ([7]; after AngaD7L1 washout): −8.10
- fold reduction in effective constrictive potency of U-46619 ([7]; in presence of AngaD7L1 10 μM): ~70 fold
- LogIC50 of vasoconstriction to U-46619 ([7]; in presence of AngaD7L1 10 μM): −6.4 and −6.38
